# Screening data deposited in PubChem BioAssay by The Scripps Research Institute Molecular Screening Center.
# A selection: hits, their analogues and other compounds. The true share with any hit is near 1.9%.
# M4 ag = agonists of human muscarinic M4 receptor (CHRM4); P08173; 0.14% of 360,000 active; activation, % at 3 µM; AID 624127; CHO-K1 hM4/Gqi5, Fluo-8 calcium fluorescence; vehicle 0%, full acetylcholine response 100%;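 active = activation above the run mean over all test wells plus 3 SD, cut at about 32% in these data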;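 also: peak over basal fluorescence ratio per well then scaled between controls; 0% = DMSO wells and 100% = acetylcholine at EC100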
# CHRM4 PAM = CHRM4 positive allosteric modulation. P08173. CHO-K1 hM4/Gqi5, Fluo-8 calcium fluorescence, ACh EC20; 0% = ACh EC20, 100% = maximal ACh. activation, % at 3 µM. 0.4% of 360,000 active;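 active = activation above its plate's cutoff, the mean activation of sample wells plus 3 SD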
# M4 antag = blocks acetylcholine activation of human M4 receptor; P08173; CHO-hM4 cells, ACh EC80, Fluo-8 calcium fluorescence; inhibition, % at 3 µM; 0.73% of 360,000 active; AID 624125;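 active = inhibition above its plate's cutoff, the mean inhibition of sample wells plus 3 SD, cut at about 27% in these data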;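 also: 0% = acetylcholine EC80 with DMSO and 100% = DMSO without agonist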
# CHRM5 PAM = potentiates acetylcholine response at human M5 receptor; 0.3% of 360,000 active; CHO-K1 hM5, Fluo-8 calcium, ACh EC20 PAM; 0% = ACh EC20, 100% = ACh EC100; activation, % at 3 µM;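 active = activation above the run cutoff, the mean activation of all test compounds plus 3 SD, cut at about 18% in these data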
# Target sequence (P08912 whole entry, looked up): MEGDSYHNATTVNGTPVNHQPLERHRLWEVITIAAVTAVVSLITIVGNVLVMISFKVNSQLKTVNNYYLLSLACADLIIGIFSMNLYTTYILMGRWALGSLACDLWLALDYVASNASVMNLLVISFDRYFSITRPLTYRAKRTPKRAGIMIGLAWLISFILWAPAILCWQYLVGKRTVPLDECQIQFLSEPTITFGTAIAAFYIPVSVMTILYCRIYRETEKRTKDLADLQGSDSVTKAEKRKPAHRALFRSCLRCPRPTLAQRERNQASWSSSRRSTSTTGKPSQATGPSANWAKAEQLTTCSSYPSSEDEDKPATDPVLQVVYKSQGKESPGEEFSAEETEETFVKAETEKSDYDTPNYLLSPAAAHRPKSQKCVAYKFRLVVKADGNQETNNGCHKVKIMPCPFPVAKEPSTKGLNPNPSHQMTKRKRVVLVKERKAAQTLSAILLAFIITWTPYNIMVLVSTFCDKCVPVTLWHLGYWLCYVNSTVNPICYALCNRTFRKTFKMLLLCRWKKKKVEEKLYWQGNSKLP
#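 Test system: CHO-K1 hM5 cells / Doses: single-point, 3 µM nominal / Times: Post-acetylcholine fluorescence recording 140 s / Technique: Fluo-8 calcium fluorescence / Measure: Max/basal fluorescence ratio as % of EC20–EC100 ACh window / Benchmarks: low control EC20 acetylcholine (0%), high control EC100 acetylcholine (100%) / Replicates: one well per compound, no replicates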
# M5 ag = agonists of human muscarinic M5 receptor (CHRM5) | CHO-K1 hM5 cells, Fluo-8 calcium fluorescence; 0% DMSO wells, 100% maximal acetylcholine response | activation, % at 3 µM | AID 624037 | P08912 | 0.19% of 360,000 active;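 active = activation above the run's mean over test compounds plus 3 SD, cut at about 23% in these data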;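 also: signal is peak over basal fluorescence ratio across the kinetic read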
# CHRM5 antagonist = CHRM5 antagonism in calcium assay; CHO-hM5 cells, Fluo-8 calcium fluorescence, ACh EC80; P08912; 0.59% of 360,000 active; inhibition, % at 3 µM;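 active = inhibition above a per-plate cutoff, the mean of that plate's test compounds plus 3 SD, cut at about 27% in these data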;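 also: 0% = acetylcholine EC80 with DMSO and 100% = DMSO without agonist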
# Numbers without * were called inactive; . = no result given.
SMILES,M4 ag,CHRM4 PAM,M4 antag,CHRM5 PAM,M5 ag,CHRM5 antagonist
Cc1occc1C(=O)N/N=C/c1ccc(N(C)C)cc1,0.6,-1.4,-4.5,20.1*,4.2,-14.9
CCCCN(C(=O)C1CCC1)c1c(N)n(CCC)c(=O)[nH]c1=O,0.0,0.6,3.9,3.8,0.2,4.4
Cc1ccccc1C(=O)NNS(=O)(=O)c1cccc([N+](=O)[O-])c1,1.2,-0.7,7.8,-2.0,0.3,1.5
COc1cccc(CNc2ccc(F)c([N+](=O)[O-])c2)c1O,6.6,-6.6,68.3*,-8.1,1.2,13.4
CCOC(=O)C1=C(C)N(CCCC(=O)O)C(=O)NC1c1ccccc1 (centres undefined),1.4,5.1,1.1,-1.4,3.3,10.7
Cc1cc(C)c(NC(=O)Cn2c(=O)c3cccn3c3ccccc32)c(C)c1,-0.3,-0.9,-7.0,-2.1,-3.4,5.9
COc1ccc2oc(C(=O)Nc3nccs3)c(C)c2c1,1.4,7.1,-2.8,6.2,-4.2,-0.5
CCOC(=O)C1CCCN(C(=O)C2c3ccccc3Oc3ccccc32)C1 (centres undefined),20.4,2.7,15.8,-8.5,27.1*,2.5
CC(C)[C@H](NC(=O)c1ccccc1F)C(=O)NCc1ccc(S(N)(=O)=O)cc1,3.6,15.4*,-25.8,10.4,-2.9,1.8
O=C1C(=O)N(CCN2CCOCC2)C(c2ccncc2)/C1=C(/O)c1ccc2c(c1)OCO2 (centres undefined),0.6,4.2,6.4,0.1,0.9,-3.6
O=C(NC1CCCCC1)c1cc(-c2cccs2)on1,1.2,-5.3,-4.4,-0.2,0.3,12.6
CCN(CC(=O)Nc1ccc2c(c1)OCCO2)C(=O)/C=C/c1ccc(OC)cc1OC,4.8,0.2,-3.2,-7.6,-3.4,17.0
COc1cc([C@@H]2c3cc4c(cc3[C@H](O)[C@H]3COC(=O)[C@H]23)OCO4)cc(OC)c1OC,1.6,-16.4,55.4*,-13.8,0.8,4.5
Cc1oc(S(=O)(=O)N2CCCCC2)cc1NC(=O)Nc1ccccc1,14.3,-18.7,-8.1,-6.7,2.8,12.2
COC(=O)[C@H](Cc1ccccc1)NC(=O)NCCC1=CCCCC1,1.9,-0.1,14.2,-23.3,-6.1,62.8*
O=Cc1ccccc1-c1cn(CCCOCc2ccccc2)nn1,1.9,-3.0,5.2,7.0,-0.1,13.0
Cc1ccccc1-n1c(O)c(/C=N/N2CCCCC2c2cccnc2)c(=O)[nH]c1=O (centres undefined),1.4,24.2*,-5.7,29.5*,12.4,2.5
COc1ccc(/C=C2\COc3ccccc3C2=O)cc1OC,5.2,-5.0,5.4,-4.2,-1.0,5.8
CN1C(=O)/C(=C\c2ccc(N(C)C)cc2)OC1=S,29.5,-10.8,4.0,-15.0,95.6*,23.9
COc1ccc(NC(=O)CN(C)C(=O)Cc2ccc(S(=O)(=O)N3CCOCC3)s2)cc1,1.2,5.9,-4.9,-0.4,1.4,6.0
S=C1NCCN1CC1CCN(CCC23CC4CC(CC(C4)C2)C3)CC1,2.7,-15.0,57.9*,-15.9,-3.0,10.9
Cc1cccc(-n2ncc3c(N4CCCC4)ncnc32)c1,5.8,23.2*,-3.1,-4.1,1.0,0.9
COc1ccc(/C=C(/NC(=O)c2ccco2)C(=O)N2CCCCCC2)cc1OC,6.3,4.3,-0.6,-3.7,2.5,7.9
CCc1ccccc1NC(=O)c1onc(C)c1Cl,0.2,-16.0,55.1*,-9.0,-1.5,7.3
Cc1cccc(NC(=O)CC2NC3CCCCC3NC2=O)c1 (centres undefined),0.1,0.8,8.5,24.1*,-8.0,-5.4
SMILES,M4 ag,CHRM4 PAM,M4 antag,CHRM5 PAM,M5 ag,CHRM5 antagonist
CNC(=O)C1CCN(S(=O)(=O)c2c(C)noc2/C=C/c2ccc(OC)cc2)CC1,0.4,2.2,-3.1,-22.0,-5.1,80.3*
c1cc2c3c(cccc3c1)C(N1CCOCC1)=N2,0.6,-7.2,-0.9,9.5,-5.1,12.0
CC(C)NC(=O)c1ccc(CN2CCC(Cc3ccccc3)CC2)cc1,1.1,-16.3,66.9*,-24.0,-23.5,5.6
CCCCCCCCCn1ccc(=N)cc1,0.0,-13.4,30.3*,-12.6,-17.2,9.2
COc1ccc(C2NCCc3c2[nH]c2ccccc32)cc1CSc1nc2ccccc2s1 (centres undefined),9.0,-12.3,31.7*,-4.1,-2.9,4.4
COc1ccc(OC)c(N2CC(O)(c3cccs3)[N+]3=C2SCCC3)c1 (centres undefined),0.4,0.5,2.6,10.3,-1.9,-1.5
C#CCOCCOCCOCCNc1nc(N2CCN(C(=O)CCCCCCCCCCNC(=O)[C@H]([C@@H](C)CC)n3cc(CCCCCN)nn3)CC2)nc(N2CCN(C(=O)CCCCCCCCCCNC(=O)[C@H]([C@@H](C)CC)n3cc(CCCCN=C(N)N)nn3)CC2)n1,-1.1,-10.4,13.7,-10.1,-2.5,12.2
COc1ccc(CCNC(=O)C2CC2)cc1OC,-0.1,0.1,-4.9,-0.2,3.2,6.5
CC(NC(=O)CSc1nc(C2CC2)n(-c2ccccc2)n1)c1ccco1 (centres undefined),-0.3,-0.1,-3.4,4.1,-2.7,13.6
CCN(CC)CCC=C(c1cccs1)c1cccs1,2.6,-16.1,47.5*,-36.0,-9.7,28.2*
CCOc1ccc(S(=O)(=O)Nc2cccc(C(=O)NCC(c3ccccc3)N(C)C)c2)cc1 (centres undefined),16.4,5.0,-11.8,-13.9,-2.8,11.2
O=C(Nc1ccc(OC(F)F)cc1)Nc1cccc(C(F)(F)F)c1,12.8,-19.0,11.7,-18.1,4.6,37.4*
COc1cc(C2CC(=O)NC3=C2C(=O)CC(C)(C)C3)cc(OC)c1O (centres undefined),0.4,0.0,5.7,8.3,-0.6,27.2*
CN1[C@@H]2CC(OC(=O)[C@H](CO)c3ccccc3)C[C@H]1[C@@H]1O[C@@H]12 (some centres undefined),-0.1,-17.5,100.0*,.,.,.
COC(=O)C(C(=O)OC)c1ccccc1NC(=O)OCc1ccccc1,1.6,1.7,-2.3,-2.1,0.3,-3.9
CC(C)Cc1ccc([C@H](C)C(=O)O)cc1,-0.1,-5.6,-0.7,5.1,0.0,-4.5
CCOc1ccc2cc(S(=O)(=O)N3CCCCC3)ccc2c1,1.1,-0.5,11.6,-0.6,-4.0,4.1
CC(C)N(C(=O)COC(=O)c1cc(Cl)cc(Cl)c1N)C(C)C,-2.6,-10.6,11.3,-15.0,-6.5,27.2*
O=C(/C=C/Nc1ccc(Br)cn1)c1cccc(OC(F)F)c1,1.9,1.4,1.4,-21.0,-6.7,12.8
O=C(NNC(=O)C1CCCC1)c1cc([N+](=O)[O-])cc([N+](=O)[O-])c1,1.8,11.0,0.9,0.4,4.0,6.6
Cn1c(=O)[nH]c(=O)c2c1nc(SCC(=O)O)n2CCOc1ccccc1,-0.5,-15.3,53.6*,-7.7,-5.9,5.2
Cc1cccc(N2C(=O)c3cccc4cccc(c34)C2=O)c1,1.1,2.1,-3.1,1.1,0.7,4.8
